Results taken from ChEMBL document CHEMBL5214909.

Experiments:
[1] = target: Replicase polyprotein 1ab (Severe acute respiratory syndrome coronavirus 2, UniProt P0DTD1); assay: Inhibition of SARS-CoV-2 3CLpro using FAM-SAVLQ/SG-QXL520 as substrate measured after 1 hr by fluorescence based microplate reader analysis
How it was run: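 The protease was full-length, codon-optimized SARS-CoV-2 3CLpro with an N-terminal His6 tag, expressed from pET-28a(+). It was preincubated with serial inhibitor dilutions or DMSO for 1 h at 37 °C in 20 mM HEPES pH 8, 200 mM NaCl, 0.4 mM EDTA, 60% glycerol and 6 mM DTT. Substrate was then added. Fluorescence (ex 480/em 520 nm) was read 1 h later, minus a no-protease background. IC50 came from a variable-slope fit, averaged over at least two determinations.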

Huh-7 = assay: Cytotoxicity against human Huh-7 cells by CytoTox 96 nonradioactive cytotoxicity assay; format: functional
How it was run: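 Confluent cells were exposed to compound at 1 to 100 μM for 72 h, and cytotoxicity was read with the CytoTox 96 nonradioactive kit. CC50 came from a variable-slope fit, averaged over at least two determinations.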

[2] = Inhibition of MERS-CoV 3CLpro; parameters: species or system Middle East respiratory syndrome-related coronavirus
SARS-CoV-2 = assay: Antiviral activity against SARS-CoV-2 infected in African green monkey Vero E6 cells measured after 48 to 72 hrs; format: functional, organism-based; conditions: Severe acute respiratory syndrome coronavirus 2, Vero C1008

Compound | IC50 [1] [µM] | CC50 (Huh-7) [µM] | IC50 [2] [µM] | EC50 (SARS-CoV-2) [µM]
CC(C)C[C@H](NC(=O)OCC12CC3CC(CC(O)(C3)C1)C2)C(=O)N[C@H](C=O)C[C@H]1CCNC1=O | 0.82 | > 100 | – | –
CC(C)C[C@H](NC(=O)OCC12CC3CC(CC(C3)C1)C2)C(=O)N[C@H](C=O)C[C@H]1CCNC1=O | 0.18 | > 100 | 0.055 | –
CCCCCC12CCC(COC(=O)N[C@@H](CC(C)C)C(=O)N[C@H](C=O)C[C@@H]3CCNC3=O)(CC1)CC2 (single isomer, unassigned) | – | 21 | – | –
[2H]C([2H])(OC(=O)N[C@@H](CC(C)C)C(=O)N[C@H](C=O)CC1CCNC1=O)C1CC2C=CCC(C2)C1 (single isomer, unassigned) | – | > 100 | – | –
CC(C)C[C@H](NC(=O)OCC1CC2C=CC1C2)C(=O)N[C@@H](C[C@@H]1CCNC1=O)C(O)S(=O)(=O)O (single isomer, unassigned) | – | > 100 | – | –
[2H]C([2H])(OC(=O)N[C@@H](CC(C)C)C(=O)N[C@@H](CC1CCNC1=O)C(O)S(=O)(=O)O)C1CC2C=CCC(C2)C1 (single isomer, unassigned) | – | > 100 | – | –
CC(C)C[C@H](NC(=O)OCC12CC3CC(CC(C3)C1)C2)C(=O)N[C@@H](C[C@H]1CCNC1=O)C(O)S(=O)(=O)O (stereo not given in full) | 0.15 | > 100 | 0.053 | –
[2H]C([2H])(OC(=O)N[C@@H](CC(C)C)C(=O)N[C@H](C=O)C[C@H]1CCNC1=O)C1CC2CCCC(C2)C1 (stereo not given in full) | 0.29 | > 100 | – | –
[2H]C([2H])(OC(=O)N[C@@H](CC(C)C)C(=O)N[C@H](C=O)CC1CCNC1=O)C12CCC(CCCCC)(CC1)CC2 (single isomer, unassigned) | – | 20 | – | –
CC(C)C[C@H](NC(=O)OCCC12CC3CC(CC(C3)C1)C2)C(=O)N[C@@H](C[C@H]1CCNC1=O)C(O)S(=O)(=O)O (stereo not given in full) | 0.25 | > 100 | – | –
CC(C)C[C@H](NC(=O)OCC1CC2CCCC(C2)C1)C(=O)N[C@H](C=O)C[C@H]1CCNC1=O (stereo not given in full) | 0.18 | > 100 | 0.052 | 0.035
CC(C)C[C@H](NC(=O)OC1CC2CCC(C1)N2C(=O)OC(C)(C)C)C(=O)N[C@@H](C[C@H]1CCNC1=O)C(O)S(=O)(=O)O (stereo not given in full) | 1.71 | > 100 | – | –
[2H]C([2H])(OC(=O)N[C@@H](CC(C)C)C(=O)N[C@H](C=O)C[C@H]1CCNC1=O)C12CC3CC(CC(C3)C1)C2 | 0.29 | > 100 | – | –
CC(C)C[C@H](NC(=O)OCC1C[C@@H]2C=CC[C@H](C1)C2)C(=O)N[C@@H](C[C@@H]1CCNC1=O)C(O)S(=O)(=O)O (single isomer, unassigned) | – | > 100 | – | –
[2H]C([2H])(OC(=O)N[C@@H](CC(C)C)C(=O)N[C@@H](C[C@H]1CCNC1=O)C(O)S(=O)(=O)[O-])C1CC2CCCC(C2)C1.[Na+] (stereo not given in full) | 0.29 | > 100 | – | –
CC(C)C[C@H](NC(=O)OCCC12CC3CC(CC(C3)C1)C2)C(=O)N[C@H](C=O)C[C@H]1CCNC1=O | 0.27 | > 100 | – | –
CC(C)C[C@H](NC(=O)OCC1CC2CCC1C2)C(=O)N[C@@H](C[C@@H]1CCNC1=O)C(O)S(=O)(=O)O (single isomer, unassigned) | – | > 100 | 0.058 | –
CC(C)C[C@H](NC(=O)OC1CC2CCC(C1)N2C(=O)OC(C)(C)C)C(=O)N[C@H](C=O)C[C@H]1CCNC1=O (stereo not given in full) | 1.9 | > 100 | – | –
CC(C)C[C@H](NC(=O)OCC1CC2CCC1C2)C(=O)N[C@H](C=O)C[C@@H]1CCNC1=O (single isomer, unassigned) | – | > 100 | 0.063 | –
CC(C)C[C@H](NC(=O)OC1CC2CCC(C1)N2C(=O)OCc1ccccc1)C(=O)N[C@H](C=O)C[C@H]1CCNC1=O (stereo not given in full) | 0.39 | > 100 | – | –
CC(C)C[C@H](NC(=O)OCC1C[C@@H]2C=CC[C@H](C1)C2)C(=O)N[C@H](C=O)C[C@@H]1CCNC1=O (single isomer, unassigned) | – | > 100 | – | –
CC(C)C[C@H](NC(=O)OC1CC2CCC(C1)N2C(=O)OCc1ccccc1)C(=O)N[C@@H](C[C@H]1CCNC1=O)C(O)S(=O)(=O)O (stereo not given in full) | 0.37 | > 100 | – | –
[2H]C([2H])(OC(=O)N[C@@H](CC(C)C)C(=O)N[C@H](C=O)C[C@H]1CCNC1=O)C12CC3CC(CC(O)(C3)C1)C2 | 0.74 | > 100 | – | –
CC(C)C[C@H](NC(=O)OCC1CC2C=CC1C2)C(=O)N[C@H](C=O)C[C@@H]1CCNC1=O (single isomer, unassigned) | – | > 100 | – | –
[2H]C([2H])(OC(=O)N[C@@H](CC(C)C)C(=O)N[C@@H](C[C@H]1CCNC1=O)C(O)S(=O)(=O)[O-])C12CC3CC(CC(O)(C3)C1)C2.[Na+] (stereo not given in full) | 0.78 | > 100 | – | –
CC(C)C[C@H](NC(=O)OCC12CC3CC(CC(O)(C3)C1)C2)C(=O)N[C@@H](C[C@H]1CCNC1=O)C(O)S(=O)(=O)O (stereo not given in full) | 1.03 | > 100 | – | –
[2H]C([2H])(OC(=O)N[C@@H](CC(C)C)C(=O)N[C@@H](C[C@H]1CCNC1=O)C(O)S(=O)(=O)[O-])C12CC3CC(CC(C3)C1)C2.[Na+] (stereo not given in full) | 0.27 | > 100 | – | –
CCCCCC12CCC(COC(=O)N[C@@H](CC(C)C)C(=O)N[C@@H](C[C@@H]3CCNC3=O)C(O)S(=O)(=O)O)(CC1)CC2 (single isomer, unassigned) | – | 21 | – | –
CC(C)C[C@H](NC(=O)OCC1C[C@H]2CCC[C@@H](C1)C2)C(=O)N[C@@H](C[C@@H]1CCNC1=O)C(O)S(=O)(=O)O (single isomer, unassigned) | – | > 100 | 0.049 | 0.032
[2H]C([2H])(OC(=O)N[C@@H](CC(C)C)C(=O)N[C@@H](CC1CCNC1=O)C(O)S(=O)(=O)O)C12CCC(CCCCC)(CC1)CC2 (single isomer, unassigned) | – | 23 | – | –
